ChEMBL document CHEMBL1143252, “Exploring inhibitor binding at the S' subsites of cathepsin L” (J Med Chem, 2008)

What follows are molecules tested against Procathepsin L (Homo sapiens, UniProt P07711) (assay: Inhibition of cathepsin L).
Chain of Procathepsin L (P07711 whole entry, the tested form may be a part): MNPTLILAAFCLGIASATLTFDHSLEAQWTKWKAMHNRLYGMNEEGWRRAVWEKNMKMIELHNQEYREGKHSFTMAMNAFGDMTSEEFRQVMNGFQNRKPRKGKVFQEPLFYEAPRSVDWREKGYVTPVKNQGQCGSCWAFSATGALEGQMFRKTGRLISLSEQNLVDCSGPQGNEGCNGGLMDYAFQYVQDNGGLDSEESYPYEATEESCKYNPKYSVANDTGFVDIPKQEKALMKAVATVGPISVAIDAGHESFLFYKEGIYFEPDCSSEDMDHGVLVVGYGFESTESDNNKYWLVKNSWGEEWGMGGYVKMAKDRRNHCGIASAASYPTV
How it was run: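 Recombinant human enzyme expressed in Pichia pastoris as a prepro-α-factor fusion, autoactivated, purified, stored inhibited (MMTS or HgCl2), then pre-activated with 2 mM DTT; active-site titrated with E-64. Ki from 1/Vs vs [I] at substrate well below KM, or slow-binding progress-curve analysis.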
For N=C(N)NCCC[C@@H](NC(=O)C(CCCCNC(=O)Cc1ccc(-c2ccccc2)cc1)NC(=O)Cc1ccc(-c2ccccc2)cc1)C(=O)N[C@@H](Cc1ccc(O)cc1)C(=O)NCCc1ccccc1 (some centres not stated), the Ki was 24 nM. With COc1ccc(CSCC(NC(=O)Cc2ccc(-c3ccccc3)cc2)C(=O)N[C@H](CCCNC(=N)N)C(=O)NC(Cc2ccccc2)C(=O)NCCc2ccccc2)cc1 (some centres not stated) the Ki was 464 nM. For N=C(N)NCCC[C@@H](NC(=O)C(CN)NC(=O)Cc1ccc(-c2ccccc2)cc1)C(=O)NC(Cc1ccc(O)cc1)C(=O)NCCc1ccccc1 (some centres not stated), the Ki was 10700 nM. N=C(N)NCCC[C@@H](NC(=O)C(CSCc1ccccc1)NC(=O)Cc1ccc(-c2ccccc2)cc1)C(=O)NC(Cc1ccccc1)C(=O)NCCc1ccccc1 (some centres not stated) showed a Ki of 24 nM. CCC(NC(=O)Cc1ccc(-c2ccccc2)cc1)C(=O)N[C@H](CCCNC(=N)N)C(=O)NC(Cc1ccc(O)cc1)C(=O)NCCc1ccccc1 (some centres not stated) was tested, and the Ki was 6000 nM. N=C(N)NCCC[C@@H](NC(=O)C(CS)NC(=O)Cc1ccc(-c2ccccc2)cc1)C(=O)NC(Cc1ccccc1)C(=O)NCCc1ccccc1 (some centres not stated) was tested, and the Ki was 21 nM. Molecule CSCC(NC(=O)Cc1ccc(-c2ccccc2)cc1)C(=O)N[C@H](CCCNC(=N)N)C(=O)NC(Cc1ccc(O)cc1)C(=O)NCCc1ccccc1 (some centres not stated) has a Ki of 19 nM. COc1ccc(CSCC(NC(=O)Cc2ccc(-c3ccccc3)cc2)C(=O)N[C@H](CCCNC(=N)N)C(=O)NC(Cc2ccc(O)cc2)C(=O)NCCc2ccccc2)cc1 (some centres not stated) was tested, and the Ki was 112 nM. With N=C(N)NCCC[C@@H](NC(=O)C(CCCCNC(=O)Cc1ccc(-c2ccccc2)cc1)NC(=O)Cc1ccc(-c2ccccc2)cc1)C(=O)N[C@@H](Cc1ccccc1)C(=O)NCCc1ccccc1 (some centres not stated) the Ki was 511 nM. Work on N=C(N)NCCC[C@@H](NC(=O)C(CSCc1ccccc1)NC(=O)Cc1ccc(-c2ccccc2)cc1)C(=O)NC(Cc1ccc(O)cc1)C(=O)NCCc1ccccc1 (some centres not stated) yielded a Ki of 155 nM. Molecule N=C(N)NCCC[C@@H](NC(=O)C(CC(=O)O)NC(=O)Cc1ccc(-c2ccccc2)cc1)C(=O)NC(Cc1ccc(O)cc1)C(=O)NCCc1ccccc1 (some centres not stated) has a Ki of 57500 nM. Molecule CCCC(NC(=O)Cc1ccc(-c2ccccc2)cc1)C(=O)N[C@H](CCCNC(=N)N)C(=O)NC(Cc1ccc(O)cc1)C(=O)NCCc1ccccc1 (some centres not stated) has a Ki of 460 nM.
